Reference: ChEMBL document CHEMBL1629653, “CMY-31 and CMY-36 cephalosporinases encoded by ColE1-like plasmids” (Antimicrob Agents Chemother, 2009)
Values after ≈ are worked out from the molar mass of the structure shown.

Columns and labels:
[1] = molecular target: Class C beta-lactamase CMY-36 (Klebsiella pneumoniae, UniProt Q48435); assay: Inhibition of Klebsiella pneumoniae HP205 cephalosporinase CMY-36 by UV spectrophotometer in presence of 100 uM of cephalothin
[2] = Inhibition of CMY-2 by UV spectrophotometer in presence of 100 uM of cephalothin
[3] = Antimicrobial activity against Salmonella enterica serotype Newport AM17274 expressing CMY-31 cephalosporinase by agar dilution method; format: functional, Salmonella enterica subsp. enterica serovar Newport
Method in brief: (§1)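 MICs of β-lactams determined by agar dilution against the clinical isolates.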

Escherichia coli [4] = assay: Antimicrobial activity against Escherichia coli DH5[alpha] transformant harboring pA172 plasmid expressing cephalosporinase CMY-31 by agar dilution method; format: functional
Escherichia coli [5] = assay: Antimicrobial activity against Escherichia coli DH5[alpha] transformant harboring pH205 plasmid expressing cephalosporinase CMY-36 by agar dilution method; format: functional
Escherichia coli [6] = assay: Antimicrobial activity against Escherichia coli DH5[alpha] harboring pB-c31 plasmid expressing cephalosporinase CMY-31 by agar dilution method; format: functional
Escherichia coli [7] = assay: Antimicrobial activity against Escherichia coli DH5[alpha] harboring pB-c36 plasmid expressing cephalosporinase CMY-36 by agar dilution method; format: functional
Escherichia coli [8] = assay: Antimicrobial activity against Escherichia coli DH5[alpha] harboring pB-c2 plasmid expressing cephalosporinase CMY-2 by agar dilution method; format: functional
Klebsiella pneumoniae [9] = assay: Antimicrobial activity against Klebsiella pneumoniae HP205 expressing CMY-36 cephalosporinase by agar dilution method; format: functional; method in brief: as §1
Escherichia coli [10] = assay: Antimicrobial activity against Escherichia coli DH5[alpha] harboring pBCSK plasmid by agar dilution method; format: functional
[11] = Antimicrobial activity against Salmonella enterica serotype Newport AM17274 expressing CMY-31 cephalosporinase by agar dilution method in presence of Tazobactam; format: functional, Salmonella enterica subsp. enterica serovar Newport
Klebsiella pneumoniae [12] = assay: Antimicrobial activity against Klebsiella pneumoniae HP205 expressing CMY-36 cephalosporinase by agar dilution method in presence of Tazobactam; format: functional
Escherichia coli [13] = assay: Antimicrobial activity against Escherichia coli DH5[alpha] transformant harboring pA172 plasmid expressing cephalosporinase CMY-31 by agar dilution method in presence of Tazobactam; format: functional
Escherichia coli [14] = assay: Antimicrobial activity against Escherichia coli DH5[alpha] transformant harboring pH205 plasmid expressing cephalosporinase CMY-36 by agar dilution method in presence of Tazobactam; format: functional
Escherichia coli [15] = assay: Antimicrobial activity against Escherichia coli DH5[alpha] harboring pB-c31 plasmid expressing cephalosporinase CMY-31 by agar dilution method in presence of Tazobactam; format: functional
Escherichia coli [16] = assay: Antimicrobial activity against Escherichia coli DH5[alpha] harboring pB-c36 plasmid expressing cephalosporinase CMY-36 by agar dilution method in presence of Tazobactam; format: functional
Escherichia coli [17] = assay: Antimicrobial activity against Escherichia coli DH5[alpha] harboring pB-c2 plasmid expressing cephalosporinase CMY-2 by agar dilution method in presence of Tazobactam; format: functional
Escherichia coli [18] = assay: Antimicrobial activity against Escherichia coli DH5[alpha] harboring pBCSK plasmid by agar dilution method in presence of Tazobactam; format: functional
[19] = Antimicrobial activity against Salmonella enterica serotype Newport AM17274 expressing CMY-31 cephalosporinase by agar dilution method in presence of clavulanic acid; format: functional, Salmonella enterica subsp. enterica serovar Newport; method in brief: as §1
Klebsiella pneumoniae [20] = assay: Antimicrobial activity against Klebsiella pneumoniae HP205 expressing CMY-36 cephalosporinase by agar dilution method in presence of clavulanic acid in presence of clavulanic acid; format: functional; method in brief: as §1
Escherichia coli [21] = assay: Antimicrobial activity against Escherichia coli DH5[alpha] transformant harboring pA172 plasmid expressing cephalosporinase CMY-31 by agar dilution method in presence of clavulanic acid; format: functional
Escherichia coli [22] = assay: Antimicrobial activity against Escherichia coli DH5[alpha] transformant harboring pH205 plasmid expressing cephalosporinase CMY-36 by agar dilution method in presence of clavulanic acid; format: functional
Escherichia coli [23] = assay: Antimicrobial activity against Escherichia coli DH5[alpha] harboring pB-c31 plasmid expressing cephalosporinase CMY-31 by agar dilution method in presence of clavulanic acid; format: functional
Escherichia coli [24] = assay: Antimicrobial activity against Escherichia coli DH5[alpha] harboring pB-c36 plasmid expressing cephalosporinase CMY-36 by agar dilution method in presence of clavulanic acid; format: functional
Escherichia coli [25] = assay: Antimicrobial activity against Escherichia coli DH5[alpha] harboring pB-c2 plasmid expressing cephalosporinase CMY-2 by agar dilution method in presence of clavulanic acid; format: functional
Escherichia coli [26] = assay: Antimicrobial activity against Escherichia coli DH5[alpha] harboring pBCSK plasmid by agar dilution method in presence of clavulanic acid; format: functional

Chain of Class C beta-lactamase CMY-36 (Q48435 whole entry): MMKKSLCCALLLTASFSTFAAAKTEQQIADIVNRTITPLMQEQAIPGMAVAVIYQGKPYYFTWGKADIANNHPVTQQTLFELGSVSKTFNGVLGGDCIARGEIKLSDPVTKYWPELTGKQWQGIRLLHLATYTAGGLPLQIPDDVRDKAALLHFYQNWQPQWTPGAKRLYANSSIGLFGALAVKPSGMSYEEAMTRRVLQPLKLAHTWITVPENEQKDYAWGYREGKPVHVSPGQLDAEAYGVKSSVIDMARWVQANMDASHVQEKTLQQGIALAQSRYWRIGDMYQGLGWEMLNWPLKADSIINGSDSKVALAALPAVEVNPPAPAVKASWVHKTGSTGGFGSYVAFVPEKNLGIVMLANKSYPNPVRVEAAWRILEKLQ

Compound: Cc1onc(-c2ccccc2Cl)c1C(=O)N[C@@H]1C(=O)N2[C@@H]1SC(C)(C)[C@@H]2C(=O)O [CLOXACILLIN]
- IC50 [1]: 4 nM
- IC50 [2]: 4 nM

Compound: CO/N=C(\C(=O)N[C@@H]1C(=O)N2C(C(=O)[O-])=C(C[N+]3(C)CCCC3)CS[C@H]12)c1csc(N)n1
- MIC [3]: 0.12 µg/mL (≈ 0.25 µM)
- MIC (Escherichia coli [4]): 0.12 µg/mL (≈ 0.25 µM)
- MIC (Escherichia coli [5]): 0.25 µg/mL (≈ 0.52 µM)
- MIC (Escherichia coli [6]): 0.25 µg/mL (≈ 0.52 µM)
- MIC (Escherichia coli [7]): 0.25 µg/mL (≈ 0.52 µM)
- MIC (Escherichia coli [8]): 0.25 µg/mL (≈ 0.52 µM)

Compound: CO/N=C(\C(=O)N[C@@H]1C(=O)N2C(C(=O)O)=C(CSc3nc(=O)c(O)nn3C)CS[C@H]12)c1csc(N)n1 [CEFTRIAXONE]
- MIC [3]: 16 µg/mL (≈ 28.9 µM)
- MIC (Klebsiella pneumoniae [9]): 32 µg/mL (≈ 57.7 µM)
- MIC (Escherichia coli [4]): 32 µg/mL (≈ 57.7 µM)
- MIC (Escherichia coli [5]): 64 µg/mL (≈ 115 µM)
- MIC (Escherichia coli [6]): 256 µg/mL (≈ 462 µM)
- MIC (Escherichia coli [7]): 128 µg/mL (≈ 231 µM)
- MIC (Escherichia coli [8]): 128 µg/mL (≈ 231 µM)
- MIC (Escherichia coli [10]): 0.12 µg/mL (≈ 0.216 µM)

Compound: C[C@]1(/C=C\C#N)[C@H](C(=O)O)N2C(=O)C[C@H]2S1(=O)=O
- IC50 [1]: 300 nM
- IC50 [2]: 300 nM

Compound: CO/N=C(\C(=O)N[C@@H]1C(=O)N2C(C(=O)O)=C(COC(N)=O)CS[C@H]12)c1ccco1 [CEFUROXIME]
- MIC [3]: > 256 µg/mL
- MIC (Klebsiella pneumoniae [9]): > 256 µg/mL
- MIC (Escherichia coli [4]): > 256 µg/mL
- MIC (Escherichia coli [5]): > 256 µg/mL
- MIC (Escherichia coli [6]): > 256 µg/mL
- MIC (Escherichia coli [7]): > 256 µg/mL
- MIC (Escherichia coli [8]): > 256 µg/mL
- MIC (Escherichia coli [10]): 2 µg/mL (≈ 4.71 µM)

Compound: CC1(C)S[C@@H]2[C@H](NC(=O)[C@H](C(=O)O)c3ccsc3)C(=O)N2[C@H]1C(=O)O [TICARCILLIN]
- MIC [3]: > 256 µg/mL
- MIC (Klebsiella pneumoniae [9]): > 256 µg/mL
- MIC (Escherichia coli [4]): > 256 µg/mL
- MIC (Escherichia coli [5]): > 256 µg/mL
- MIC (Escherichia coli [6]): > 256 µg/mL
- MIC (Escherichia coli [7]): > 256 µg/mL
- MIC (Escherichia coli [8]): > 256 µg/mL
- MIC (Escherichia coli [10]): 2 µg/mL (≈ 5.2 µM)

Compound: CC(C)(O/N=C(\C(=O)N[C@@H]1C(=O)N2C(C(=O)[O-])=C(C[n+]3ccccc3)CS[C@H]12)c1csc(N)n1)C(=O)O [CEFTAZIDIME]
- MIC [3]: 32 µg/mL (≈ 58.5 µM)
- MIC (Klebsiella pneumoniae [9]): 64 µg/mL (≈ 117 µM)
- MIC (Escherichia coli [4]): 128 µg/mL (≈ 234 µM)
- MIC (Escherichia coli [5]): 128 µg/mL (≈ 234 µM)
- MIC (Escherichia coli [6]): 256 µg/mL (≈ 468 µM)
- MIC (Escherichia coli [7]): 256 µg/mL (≈ 468 µM)
- MIC (Escherichia coli [8]): 256 µg/mL (≈ 468 µM)
- MIC (Escherichia coli [10]): 0.5 µg/mL (≈ 0.915 µM)

Compound: CCN1CCN(C(=O)N[C@@H](C(=O)N[C@@H]2C(=O)N3[C@@H]2SC(C)(C)[C@@H]3C(=O)O)c2ccccc2)C(=O)C1=O [PIPERACILLIN]
- MIC [3]: 64 µg/mL (≈ 124 µM)
- MIC (Klebsiella pneumoniae [9]): 128 µg/mL (≈ 247 µM)
- MIC (Escherichia coli [4]): 128 µg/mL (≈ 247 µM)
- MIC (Escherichia coli [5]): 128 µg/mL (≈ 247 µM)
- MIC (Escherichia coli [6]): 256 µg/mL (≈ 495 µM)
- MIC (Escherichia coli [7]): 256 µg/mL (≈ 495 µM)
- MIC (Escherichia coli [8]): 256 µg/mL (≈ 495 µM)
- MIC (Escherichia coli [10]): 1 µg/mL (≈ 1.93 µM)
- MIC [11]: 16 µg/mL
- MIC (Klebsiella pneumoniae [12]): 32 µg/mL
- MIC (Escherichia coli [13]): 32 µg/mL
- MIC (Escherichia coli [14]): 32 µg/mL
- MIC (Escherichia coli [15]): 64 µg/mL
- MIC (Escherichia coli [16]): 64 µg/mL
- MIC (Escherichia coli [17]): 64 µg/mL
- MIC (Escherichia coli [18]): 0.5 µg/mL

Compound: CO/N=C(\C(=O)N[C@@H]1C(=O)N2C(C(=O)O)=C(COC(C)=O)CS[C@H]12)c1csc(N)n1 [CEFOTAXIME]
- MIC [3]: 32 µg/mL (≈ 70.3 µM)
- MIC (Klebsiella pneumoniae [9]): 32 µg/mL (≈ 70.3 µM)
- MIC (Escherichia coli [4]): 32 µg/mL (≈ 70.3 µM)
- MIC (Escherichia coli [5]): 32 µg/mL (≈ 70.3 µM)
- MIC (Escherichia coli [6]): 128 µg/mL (≈ 281 µM)
- MIC (Escherichia coli [7]): 128 µg/mL (≈ 281 µM)
- MIC (Escherichia coli [8]): 128 µg/mL (≈ 281 µM)
- MIC (Escherichia coli [10]): 0.12 µg/mL (≈ 0.263 µM)

Compound: CC1(C)S[C@@H]2[C@H](NC(=O)[C@H](N)c3ccc(O)cc3)C(=O)N2[C@H]1C(=O)O [AMOXICILLIN]
- MIC [3]: > 256 µg/mL
- MIC (Klebsiella pneumoniae [9]): > 256 µg/mL
- MIC (Escherichia coli [4]): > 256 µg/mL
- MIC (Escherichia coli [5]): > 256 µg/mL
- MIC (Escherichia coli [6]): > 256 µg/mL
- MIC (Escherichia coli [7]): > 256 µg/mL
- MIC (Escherichia coli [8]): > 256 µg/mL
- MIC (Escherichia coli [10]): 2 µg/mL (≈ 5.47 µM)
- MIC [19]: > 64 µg/mL
- MIC (Klebsiella pneumoniae [20]): > 64 µg/mL
- MIC (Escherichia coli [21]): > 64 µg/mL
- MIC (Escherichia coli [22]): > 64 µg/mL
- MIC (Escherichia coli [23]): > 64 µg/mL
- MIC (Escherichia coli [24]): > 64 µg/mL
- MIC (Escherichia coli [25]): > 64 µg/mL
- MIC (Escherichia coli [26]): 2 µg/mL

Compound: CO[C@@]1(NC(=O)Cc2cccs2)C(=O)N2C(C(=O)O)=C(COC(N)=O)CS[C@@H]21 [CEFOXITIN]
- MIC [3]: > 256 µg/mL
- MIC (Klebsiella pneumoniae [9]): > 256 µg/mL
- MIC (Escherichia coli [4]): > 256 µg/mL
- MIC (Escherichia coli [5]): > 256 µg/mL
- MIC (Escherichia coli [6]): > 256 µg/mL
- MIC (Escherichia coli [7]): > 256 µg/mL
- MIC (Escherichia coli [8]): > 256 µg/mL
- MIC (Escherichia coli [10]): 4 µg/mL (≈ 9.36 µM)

Compound: C[C@@H](O)[C@H]1C(=O)N2C(C(=O)O)=C(SCCNC=N)C[C@H]12 [IMIPENEM ANHYDROUS]
- MIC [3]: 0.25 µg/mL (≈ 0.835 µM)
- MIC (Klebsiella pneumoniae [9]): 0.5 µg/mL (≈ 1.67 µM)
- MIC (Escherichia coli [4]): 0.5 µg/mL (≈ 1.67 µM)
- MIC (Escherichia coli [5]): 0.5 µg/mL (≈ 1.67 µM)
- MIC (Escherichia coli [6]): 0.5 µg/mL (≈ 1.67 µM)
- MIC (Escherichia coli [7]): 0.5 µg/mL (≈ 1.67 µM)
- MIC (Escherichia coli [8]): 0.5 µg/mL (≈ 1.67 µM)
